Values joined by “and” are separate entries in the source; they are usually repeats but may differ in a detail not shown here. Equal entries are not always repeated.
What was measured:
NCI-H460 [1] = assay: Cytotoxicity against human H460 cells after 72 hrs by alamar blue assay; assay type: functional, cell-based; conditions: Homo sapiens, NCI-H460, 72 h
How it was run: (§1)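 Cells seeded at 4 × 10³ per well and grown 24 h. Compounds dissolved in DMSO and diluted in medium to final concentrations, then incubated 72 h at 37 °C, 5% CO₂. Viable cells read by AlamarBlue; IC₅₀ taken as the concentration giving 50% growth inhibition.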

[2] = Ratio of IC50 for mouse bone marrow cell to IC50 for human bone marrow cell; assay type: cell-based; conditions: bone marrow cells
How it was run: (§2)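 CFU-GM colony assay in triplicate at 2 × 10⁴ cells per culture, using thawed normal human bone marrow or fresh mouse femoral marrow. Colonies were scored after 16-18 days. The IC50 or IC90 from each species gave the mouse/human ratio.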

[3] = Ratio of IC90 for mouse bone marrow cell to IC90 for human bone marrow cell; assay type: ADME, cell-based; conditions: bone marrow cells; how it was run: as §2
[4] = Cytotoxicity against mouse bone marrow cell by CFU-GM assay; assay type: cell-based
How it was run: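 CFU-GM colony assay on normal human bone marrow (thawed) or mouse femoral marrow (freshly extracted). Human colonies scored after 16-18 days. IC₅₀ taken from triplicate assays.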

[5] = Cytotoxicity against human bone marrow cell by CFU-GM assay; assay type: cell-based; conditions: for IC50: Homo sapiens, Bone marrow cell; for IC90: human, bone marrow cells
[6] = Cytotoxicity against human MES-SA/Dx5 cells overexpressing MDR1 after 72 hrs by alamar blue assay; assay type: functional, cell-based; conditions: MES-SA/Dx5, 72 h; how it was run: as §1
NCI-H460 [7] = assay: Ratio IC50 for human H460 cells after 72 hrs in presence of 40 mg/ml HSA to IC50 for human H460 cells after 72 hrs; assay type: functional
How it was run: (§3)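 H460 cells seeded at 4 × 10³ per well and grown 24 h. Compounds then cocultured with cells for 72 h at 37 °C, with or without 40 mg/mL human serum albumin. Viability read by AlamarBlue; IC₅₀ = 50% growth inhibition. Ratio compares the IC₅₀ with HSA to the IC₅₀ without.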

[8] = Resistance ratio of IC50 for human H69AR cells overexpressing MRP1 after 72 hrs s to IC50 for human H69 cells after 72 hrs
PC-3 [9] = assay: Cytotoxicity against human PC3 cells after 72 hrs by alamar blue assay; assay type: functional, cell-based; conditions: PC-3, 72 h; how it was run: as §1
[10] = Resistance ratio of IC50 for human MES-SA/Dx5 cells overexpressing MDR1 after 72 hrs to IC50 for human MESSA cells after 72 hrs; assay type: functional
How it was run: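 Cytotoxicity compared in MDR1-overexpressing lines and their parental wild-type lines. 72 h exposure at 37 °C, viability by AlamarBlue, IC₅₀ at 50% growth inhibition. Resistance ratio = IC₅₀ in overexpressing line / IC₅₀ in parental line.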

HT-29 [11] = assay: Cytotoxicity against human HT-29 cells after 72 hrs by alamar blue assay; assay type: functional, cell-based; conditions: HT-29, 72 h; how it was run: as §1
[12] = Cytotoxicity against human MESSA cells after 72 hrs by alamar blue assay; assay type: functional, cell-based; conditions: MES-SA; how it was run: as §1
H69AR = assay: Cytotoxicity against human H69AR cells overexpressing MRP1 after 72 hrs by alamar blue assay
NCI-H69 = assay: Cytotoxicity against human H69 cells after 72 hrs by alamar blue assay; assay type: functional, cell-based; conditions: NCI-H69, 72 h; how it was run: as §1
NCI-H460 [13] = assay: Cytotoxicity against human H460 cells after 72 hrs by alamar blue assay in presence of 40 mg/ml HSA; assay type: functional, cell-based; conditions: NCI-H460, 72 h; how it was run: as §3
Malme-3M = assay: Cytotoxicity against human MALME-3M cells after 72 hrs by alamar blue assay; assay type: functional, cell-based; how it was run: as §1
SK-MEL-2 = assay: Cytotoxicity against human SK-MEL-2 cells after 72 hrs by alamar blue assay; assay type: functional, cell-based; conditions: SK-MEL-2, 72 h; how it was run: as §1
DU-145 = assay: Cytotoxicity against human DU145 cells after 72 hrs by alamar blue assay; assay type: functional, cell-based; conditions: DU-145, 72 h; how it was run: as §1
IGROV-1 = assay: Cytotoxicity against human IGROV1 cells after 72 hrs by alamar blue assay; assay type: functional, cell-based; conditions: IGROV-1, 72 h; how it was run: as §1
A-375 = assay: Cytotoxicity against human A375 cells after 72 hrs by alamar blue assay; assay type: functional, cell-based; conditions: A-375, 72 h; how it was run: as §1
LNCaP = assay: Cytotoxicity against human LNCAP cells after 72 hrs by alamar blue assay; assay type: functional, cell-based; how it was run: as §1
HT-29 [14] = assay: Antitumor activity against human HT-29 cells xenografted in nu/nu mouse assessed as tumor growth inhibition at 2 mg/kg, po QD for 5 days; parameters: scale not given: the % may be the effect or the level left
PC-3 [15] = assay: Antitumor activity against human PC3 cells xenografted in nu/nu mouse assessed as tumor growth delay at 2 mg/kg, po QD for 5 days followed by 2days without treatment for 2 weeks; assay type: functional
How it was run: (§4)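 Nude mice (nu/nu), females, or males for the prostate model, 4-6 weeks old, implanted sc in the flank with tumor cells (H460 at 1 × 10⁶). Groups of 10 were randomized at 100-150 mm³. Dosing was oral gavage in 5% DMSO/5% Tween 80/1% CMC in water, QD 5 days on/2 off per cycle, for 2 cycles (H460, PC-3) or 4 cycles (HT29). Tumor volume (length × width²/2) and body weight were measured twice weekly.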

HT-29 [16] = assay: Antitumor activity against human HT-29 cells xenografted in nu/nu mouse assessed as tumor growth delay at 2 mg/kg, po QD for 5 days
Mus musculus [17] = assay: Toxicity in nu/nu mouse assessed as body weight loss at 2 mg/kg, po QD for 5 days followed by 4 days without treatment for 2 weeks; assay type: organism-based; parameters: dose 2 mg/kg, route oral; conditions: in vivo
NCI-H460 [18] = assay: Antitumor activity against human H460 cells xenografted in nu/nu mouse assessed as tumor growth inhibition at 2 mg/kg, po QD for 5 days followed by 2days without treatment for 2 weeks; assay type: functional; parameters: scale not given: the % may be the effect or the level left; how it was run: as §4
PC-3 [19] = assay: Antitumor activity against human PC3 cells xenografted in nu/nu mouse assessed as tumor growth inhibition at 2 mg/kg, po QD for 5 days followed by 2days without treatment for 2 weeks; assay type: functional; parameters: scale not given: the % may be the effect or the level left; how it was run: as §4
NCI-H460 [20] = assay: Antitumor activity against human H460 cells xenografted in nu/nu mouse assessed as tumor growth delay at 2 mg/kg, po QD for 5 days followed by 2days without treatment for 2 weeks; assay type: functional; how it was run: as §4
Mus musculus [21] = assay: Toxicity in nu/nu mouse assessed as body weight loss at 2 mg/kg, po QD for 5 days followed by 2 days without treatment for 2 weeks; assay type: organism-based; parameters: dose 2 mg/kg, route oral; conditions: in vivo; how it was run: as §4

| Compound | IC50 (NCI-H460 [1]) [nM] | selectivity ratio [2] | selectivity ratio [3] | IC50 [4] [nM] | IC50 [5] [nM] | IC90 [5] [nM] | IC50 [6] [nM] | Ratio (NCI-H460 [7]) | Ratio [8] | IC50 (PC-3 [9]) [nM] | Ratio [10] | IC50 (HT-29 [11]) [nM] | IC50 [12] [nM] | IC50 (H69AR) [nM] | IC50 (NCI-H69) [nM] | IC50 (NCI-H460 [13]) [nM] | IC50 (Malme-3M) [nM] | IC50 (SK-MEL-2) [nM] | IC50 (DU-145) [nM] | IC50 (IGROV-1) [nM] | also measured |
| --- | --- | --- | --- | --- | --- | --- | --- | --- | --- | --- | --- | --- | --- | --- | --- | --- | --- | --- | --- | --- | --- |
| CCc1c2c(nc3ccccc13)-c1c3c(c(CO)c(=O)n1C2)[C@@](O)(CC)C(=O)N3 | > 10000 | – | – | – | – | – | – | – | – | – | – | – | – | – | – | – | – | – | – | – | – |
| CC[C@@]1(O)C(=O)OCc2c1cc1n(c2=O)Cc2cc3c(N)cccc3nc2-1 [9-AMINOCAMPTOTHECIN] | – | 75 | 88 | 90 | 1 | 8 | – | – | – | – | – | – | – | – | – | – | – | – | – | – | – |
| CC[C@@]1(O)C(=O)OCc2c1cc1n(c2=O)Cc2cc3ccccc3nc2-1 [CAMPTOTHECIN] | 13 | – | – | – | – | – | 52 | >77 | >250 | 12 | 1 | 260 | 57 | > 300 | 1 | > 1000 | – | – | – | – | – |
| CCc1c2c(nc3ccc(OC(=O)N4CCC(N5CCCCC5)CC4)cc13)-c1cc3c(c(=O)n1C2)COC(=O)[C@]3(O)CC [IRINOTECAN] | 15 | 85 | 100 | 110 | 1 | 8 | 22 | 2 | 11 | 4 | 2 | 220 | 10 | 250 | 22 | 27 | 200 | 100 | 200 | 30 | IC50 (A-375): 4 nM; IC50 (LNCaP): 9 nM |
| CC[C@@]1(O)C(=O)OCc2c1cc1n(c2=O)Cc2cc3c(CN(C)C)c(O)ccc3nc2-1 [TOPOTECAN] | 45 | 16 | 14 | 130 | 8 | 50 | 33 | 2 | >47 | 45 | 8 | > 1000 | 4 | > 300 | 6 | 110 | 1000 | 140 | 1000 | 160 | Activity (HT-29 [14]): 70%; Time (PC-3 [15]): 21 days; Time (HT-29 [16]): 16 days; Activity (Mus musculus [17]): 0% and 1%; Activity (NCI-H460 [18]): 46%; Activity (PC-3 [19]): 79%; Time (NCI-H460 [20]): 5 days; Activity (Mus musculus [21]): 9%; IC50 (A-375): 13 nM; IC50 (LNCaP): 9 nM |

Source: ChEMBL document CHEMBL1687926, “14-Aminocamptothecins: their synthesis, preclinical activity, and potential use for cancer treatment” (J Med Chem, 2011)
